Broadly, the IC50 is the concentration needed to halve the response being measured.

The source made the active and inactive calls.

Experiment [1] has as its target T1, Voltage-dependent T-type calcium channel subunit alpha-1H (Homo sapiens, UniProt O95180). Nature of the experiment: Inhibition of human CaV3.2 expressed in HEK293 cells assessed as suppression of T-current amplitude by measuring remaining activity at 3 uM after 10 mins by whole cell patch clamp method relative to control. Format: cell-based. The gist of the method:
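HEK293 cells stably expressing human Cav3.2 were recorded by whole-cell patch clamp, holding at −90 mV with a 30 mV test pulse evoking Ba²⁺ currents. Remaining T-current after 3 μM compound is given as % of control; some entries were measured at 1 μM.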
Background: In patch-clamp work, channel activity is measured electrically.

A short description of experiment [2]: Inhibition of T-type calcium channel in human Jurkat cells assessed as suppression of thapsigargin-induced intracellular calcium flux after 1 hr by indo-1 dye-based spectrofluorometric method. Format: cell-based.
In experiment [3] the target is T1, Voltage-dependent T-type calcium channel subunit alpha-1H. Nature of the experiment: Inhibition of human CaV3.2 expressed in HEK293 cells assessed as suppression of T-current amplitude after 10 mins by whole cell patch clamp method. Format: cell-based. A digest of the protocol: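 Whole-cell patch clamp was done on HEK293 cells stably expressing human Cav3.2. Membrane was held at −90 mV and Ba²⁺ currents were evoked by a 30 mV test pulse. IC50 was derived from T-current suppression.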

In experiment [4] the target is Voltage-dependent T-type calcium channel subunit alpha-1G (Homo sapiens, UniProt O43497). Kind of experiment: Inhibition of human CaV3.1 expressed in HEK293 cells assessed as suppression of T-current after 10 mins by whole cell patch clamp method. Format: cell-based.
Voltage-dependent T-type calcium channel subunit alpha-1G, sequence (O43497 whole entry): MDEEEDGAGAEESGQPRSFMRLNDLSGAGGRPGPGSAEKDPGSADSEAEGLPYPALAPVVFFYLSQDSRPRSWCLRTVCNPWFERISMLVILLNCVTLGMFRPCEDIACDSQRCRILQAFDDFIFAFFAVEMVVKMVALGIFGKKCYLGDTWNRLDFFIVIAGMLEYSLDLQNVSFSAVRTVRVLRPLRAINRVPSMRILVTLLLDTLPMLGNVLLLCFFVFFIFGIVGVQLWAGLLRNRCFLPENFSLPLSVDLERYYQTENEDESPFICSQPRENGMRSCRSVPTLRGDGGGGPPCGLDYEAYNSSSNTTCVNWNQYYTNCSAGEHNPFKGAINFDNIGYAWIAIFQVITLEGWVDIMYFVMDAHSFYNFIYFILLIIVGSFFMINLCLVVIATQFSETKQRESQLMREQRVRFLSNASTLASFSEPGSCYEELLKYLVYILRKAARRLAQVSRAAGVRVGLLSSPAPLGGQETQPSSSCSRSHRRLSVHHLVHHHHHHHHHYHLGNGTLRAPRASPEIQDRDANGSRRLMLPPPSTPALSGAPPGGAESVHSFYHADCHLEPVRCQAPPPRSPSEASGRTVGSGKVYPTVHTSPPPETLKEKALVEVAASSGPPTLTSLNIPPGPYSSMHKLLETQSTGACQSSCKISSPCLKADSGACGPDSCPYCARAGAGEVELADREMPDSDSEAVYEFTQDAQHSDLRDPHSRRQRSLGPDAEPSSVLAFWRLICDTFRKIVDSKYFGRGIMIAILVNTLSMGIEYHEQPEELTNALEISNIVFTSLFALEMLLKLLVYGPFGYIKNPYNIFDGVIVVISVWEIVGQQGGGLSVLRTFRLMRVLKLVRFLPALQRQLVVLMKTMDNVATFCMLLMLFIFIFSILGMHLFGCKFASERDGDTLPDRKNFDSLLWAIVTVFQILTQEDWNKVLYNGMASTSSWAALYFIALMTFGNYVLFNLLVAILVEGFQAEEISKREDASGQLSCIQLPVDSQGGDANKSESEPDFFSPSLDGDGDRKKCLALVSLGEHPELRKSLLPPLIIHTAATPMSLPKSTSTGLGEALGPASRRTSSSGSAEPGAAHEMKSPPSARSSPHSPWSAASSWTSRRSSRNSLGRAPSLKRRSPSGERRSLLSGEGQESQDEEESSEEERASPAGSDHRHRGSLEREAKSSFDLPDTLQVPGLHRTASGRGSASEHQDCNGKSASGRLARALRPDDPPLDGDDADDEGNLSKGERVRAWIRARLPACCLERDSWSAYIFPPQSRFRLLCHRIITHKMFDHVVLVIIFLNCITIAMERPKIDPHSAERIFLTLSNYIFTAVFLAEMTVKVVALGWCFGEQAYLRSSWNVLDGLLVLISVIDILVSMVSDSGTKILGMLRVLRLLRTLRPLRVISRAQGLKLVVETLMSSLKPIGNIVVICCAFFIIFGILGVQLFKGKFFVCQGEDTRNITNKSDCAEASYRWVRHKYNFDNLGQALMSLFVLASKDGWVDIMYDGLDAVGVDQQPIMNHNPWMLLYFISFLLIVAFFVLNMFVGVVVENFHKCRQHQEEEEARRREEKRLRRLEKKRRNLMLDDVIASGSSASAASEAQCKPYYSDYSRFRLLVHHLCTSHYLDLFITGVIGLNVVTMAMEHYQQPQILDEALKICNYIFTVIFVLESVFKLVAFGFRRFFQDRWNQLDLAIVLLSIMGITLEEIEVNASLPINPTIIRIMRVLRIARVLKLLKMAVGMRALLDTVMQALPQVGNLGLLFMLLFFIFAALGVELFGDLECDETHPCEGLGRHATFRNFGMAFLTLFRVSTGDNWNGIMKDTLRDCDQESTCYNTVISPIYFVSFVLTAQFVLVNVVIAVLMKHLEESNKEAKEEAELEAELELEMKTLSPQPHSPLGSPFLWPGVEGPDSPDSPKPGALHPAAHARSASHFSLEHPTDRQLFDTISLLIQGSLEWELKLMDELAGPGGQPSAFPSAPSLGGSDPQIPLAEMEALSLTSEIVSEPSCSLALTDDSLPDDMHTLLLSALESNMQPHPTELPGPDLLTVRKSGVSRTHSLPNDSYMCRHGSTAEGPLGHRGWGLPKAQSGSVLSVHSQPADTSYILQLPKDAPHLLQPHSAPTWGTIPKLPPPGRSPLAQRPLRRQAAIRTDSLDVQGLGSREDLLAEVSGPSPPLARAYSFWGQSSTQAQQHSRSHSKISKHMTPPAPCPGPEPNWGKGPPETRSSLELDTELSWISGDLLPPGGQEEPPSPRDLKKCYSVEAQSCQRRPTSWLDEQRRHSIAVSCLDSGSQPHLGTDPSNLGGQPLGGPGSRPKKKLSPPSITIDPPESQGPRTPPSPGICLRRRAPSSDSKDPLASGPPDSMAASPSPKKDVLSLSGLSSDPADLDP
Experiment [5] is described as follows: Inhibition of T-type calcium channel (unknown origin). The arrangement: species or system Homo sapiens.
Experiment [6] concerns Mus musculus. Kind of experiment: Antihyperalgesic activity in ddY mouse assessed as suppression of partial sciatic nerve ligation-induced mechanical allodynia at 10 mg/kg, ip administered 7 days by Von Frey test. The experiment is classed as functional, organism-based. A digest of the protocol:
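Male ddY mice (18–25 g) had the right sciatic nerve partially ligated under isoflurane and were tested one week later. Dosing was i.p. as a suspension in 0.5% carboxymethyl cellulose sodium, with vehicle-treated sham and PSNL groups. Ipsilateral hindpaw threshold was measured by von Frey up-down method before ligation and 0–90 min after injection. Data are mean with S.E.M. (5–11 mice), analysed non-parametrically.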

Experiment [7] concerns Mus musculus. Nature of the experiment: Antihyperalgesic activity in ddY mouse assessed as suppression of partial sciatic nerve ligation-induced mechanical allodynia at 20 mg/kg, ip administered 7 days by Von Frey test. The experiment is classed as functional, organism-based. A digest of the protocol:
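Male ddY mice (18–25 g) had the right sciatic nerve partially ligated under isoflurane and were tested 7 days later. Compound was suspended in 0.5% CMC-Na and given i.p. Ipsilateral hindpaw threshold was measured by von Frey up-down method before ligation and over 0–90 min post-dose. Data are mean ± S.E.M. (5–11 mice) with non-parametric statistics.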

T1 sequence (O95180 whole entry): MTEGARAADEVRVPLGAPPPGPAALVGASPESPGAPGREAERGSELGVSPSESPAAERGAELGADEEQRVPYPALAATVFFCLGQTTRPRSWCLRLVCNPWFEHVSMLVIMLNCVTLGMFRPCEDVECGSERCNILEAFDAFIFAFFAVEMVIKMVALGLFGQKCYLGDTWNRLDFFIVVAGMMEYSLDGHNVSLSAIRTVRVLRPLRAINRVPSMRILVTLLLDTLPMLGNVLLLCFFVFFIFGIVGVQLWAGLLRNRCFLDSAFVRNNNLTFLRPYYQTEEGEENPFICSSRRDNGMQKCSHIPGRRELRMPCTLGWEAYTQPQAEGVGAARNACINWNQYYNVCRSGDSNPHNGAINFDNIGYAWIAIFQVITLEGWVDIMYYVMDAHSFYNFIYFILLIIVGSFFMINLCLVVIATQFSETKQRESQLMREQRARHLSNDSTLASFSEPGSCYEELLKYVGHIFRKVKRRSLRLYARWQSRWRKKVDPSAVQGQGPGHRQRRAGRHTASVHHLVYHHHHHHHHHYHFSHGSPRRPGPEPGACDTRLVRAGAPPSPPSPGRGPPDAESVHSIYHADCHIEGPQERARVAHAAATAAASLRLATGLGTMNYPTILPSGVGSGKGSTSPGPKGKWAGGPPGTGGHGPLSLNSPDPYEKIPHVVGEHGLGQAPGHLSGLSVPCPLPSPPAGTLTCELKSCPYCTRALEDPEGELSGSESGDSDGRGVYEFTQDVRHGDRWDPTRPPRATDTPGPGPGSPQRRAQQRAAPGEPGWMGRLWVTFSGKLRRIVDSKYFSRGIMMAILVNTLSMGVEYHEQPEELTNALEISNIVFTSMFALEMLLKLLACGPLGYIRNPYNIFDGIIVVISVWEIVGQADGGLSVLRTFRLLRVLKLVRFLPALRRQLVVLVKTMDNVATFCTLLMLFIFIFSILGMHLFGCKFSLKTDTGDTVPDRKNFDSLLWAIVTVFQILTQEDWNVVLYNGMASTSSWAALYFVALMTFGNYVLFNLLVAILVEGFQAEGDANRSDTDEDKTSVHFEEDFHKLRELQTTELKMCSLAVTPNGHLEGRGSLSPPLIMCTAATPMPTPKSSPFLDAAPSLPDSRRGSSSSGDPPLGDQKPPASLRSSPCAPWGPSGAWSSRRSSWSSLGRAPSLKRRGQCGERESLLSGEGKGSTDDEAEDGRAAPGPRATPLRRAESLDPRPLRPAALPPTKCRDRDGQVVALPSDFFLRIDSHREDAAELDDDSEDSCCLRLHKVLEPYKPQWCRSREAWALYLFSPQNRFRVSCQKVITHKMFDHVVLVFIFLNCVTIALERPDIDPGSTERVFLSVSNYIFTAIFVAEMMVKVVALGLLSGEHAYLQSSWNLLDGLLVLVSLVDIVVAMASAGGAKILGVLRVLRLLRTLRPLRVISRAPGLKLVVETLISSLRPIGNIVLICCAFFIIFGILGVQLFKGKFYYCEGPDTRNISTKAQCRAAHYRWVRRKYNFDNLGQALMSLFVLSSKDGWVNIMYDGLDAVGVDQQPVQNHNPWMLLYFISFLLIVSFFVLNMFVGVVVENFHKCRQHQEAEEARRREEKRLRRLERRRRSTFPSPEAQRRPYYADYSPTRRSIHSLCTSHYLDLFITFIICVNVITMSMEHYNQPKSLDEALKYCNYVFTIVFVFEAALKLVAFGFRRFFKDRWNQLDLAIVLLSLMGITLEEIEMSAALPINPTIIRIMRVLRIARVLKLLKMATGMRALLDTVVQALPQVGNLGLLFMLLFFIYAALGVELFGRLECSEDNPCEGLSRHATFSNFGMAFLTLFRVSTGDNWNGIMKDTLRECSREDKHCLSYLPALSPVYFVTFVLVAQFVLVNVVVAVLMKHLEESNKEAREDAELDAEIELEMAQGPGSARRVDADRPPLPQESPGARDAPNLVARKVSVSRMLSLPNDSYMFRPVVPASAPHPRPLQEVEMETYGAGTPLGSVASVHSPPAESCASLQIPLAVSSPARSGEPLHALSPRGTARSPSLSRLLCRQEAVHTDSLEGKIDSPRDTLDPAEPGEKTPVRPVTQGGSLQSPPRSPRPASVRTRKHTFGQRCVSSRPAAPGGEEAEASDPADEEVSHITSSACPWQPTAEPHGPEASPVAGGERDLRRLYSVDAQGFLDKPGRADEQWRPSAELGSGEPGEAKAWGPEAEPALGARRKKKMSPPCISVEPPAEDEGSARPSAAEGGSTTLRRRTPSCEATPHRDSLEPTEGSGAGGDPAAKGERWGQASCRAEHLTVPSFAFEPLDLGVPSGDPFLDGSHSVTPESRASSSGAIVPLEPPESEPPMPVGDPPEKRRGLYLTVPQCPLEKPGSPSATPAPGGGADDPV

Take `C=CCc1c(O)cc2c(c1O)C(=O)CC(c1ccc(O)c(O)c1)O2` (configuration not stated): in experiment [1], the Activity came out at 86.7%. Same read-out and setting: the result for `CC(C)=CCc1ccc2c(c1O)C(=O)CC(c1ccccc1)O2` (configuration not stated) reads 100%; that for `C=CCc1ccc2c(c1O)C(=O)CC(c1ccc(C)cc1)O2` (configuration not stated), 72.7%; that for `CC(C)=CCc1c(O)cc2c(c1O)C(=O)CC(c1ccccc1)O2` (configuration not stated), 72.6%.

With `C=CCc1c(O)cc2c(c1O)C(=O)CC(c1ccc(Cl)cc1)O2` (configuration not stated), the Activity in experiment [1] stood at 51.9%. On to `COCC(=O)O[C@]1(CCN(C)CCCc2nc3ccccc3[nH]2)CCc2cc(F)ccc2[C@@H]1C(C)C` [MIBEFRADIL], for which the IC50 in experiment [2] stood at 1000 nM. As for `CC(C)=CCc1ccc2c(c1O)C(=O)CC(c1ccccc1O)O2` (configuration not stated), the Activity in experiment [1] was 3.77%. The IC50 in experiment [3] amounted to 1250 nM. In the case of `C=CCc1c(O)cc2c(c1O)C(=O)CC(c1cc(O)cc(O)c1)O2` (configuration not stated), the Activity in experiment [1] amounted to 74.8%. In the case of `CCC(=CCc1c(O)cc2c(c1O)C(=O)CC(c1ccc(O)cc1)O2)CC` (configuration not stated), the Activity in experiment [1] is 22.2%. The IC50 in experiment [3] worked out at 260 nM. `COc1ccc(C2CC(=O)c3c(cc(O)c(CC=C(C)C)c3O)O2)cc1` (configuration not stated): the Activity in experiment [1] was found to be 47.6%. As for `CCCC(=CCc1c(O)cc2c(c1O)C(=O)CC(c1ccc(O)cc1)O2)CCC` (configuration not stated), the Activity in experiment [1] was found to be 36.8%.

Regarding `C=C(C)[C@H](CC=C(C)C)Cc1c(O)cc(O)c2c1O[C@H](c1ccc(O)cc1O)CC2=O` [SOPHORAFLAVANONE G], the IC50 in experiment [3] and in experiment [4] was 1000 nM in each case. Consider `CCC(=CCc1ccc2c(c1O)C(=O)CC(c1ccccc1O)O2)CC` (configuration not stated), for which the Activity in experiment [1] was 16.1%. Still for that read-out and setting: the result for `C=CCc1c(O)cc2c(c1O)C(=O)CC(c1cccc(O)c1O)O2` (configuration not stated) reads 83.8%.

As to `CCOc1ccc(C2CC(=O)c3c(ccc(CC=C(CC)CC)c3O)O2)cc1` (configuration not stated), the Activity in experiment [1] was found to be 57.8%. On the same count and under the same terms, the result for `CC(C)=CCc1c(O)cc2c(c1O)C(=O)CC(c1ccc(Cl)cc1)O2` (configuration not stated) reads 59.7%.

`C=CCc1c(O)cc2c(c1O)C(=O)CC(c1ccc(OC)cc1)O2` (configuration not stated): the Activity in experiment [1] is 50.8%. As to `CC(C)=CCc1c(O)cc(O)c2c1O[C@H](c1ccc(O)cc1)CC2=O`, the IC50 in experiment [3] and in experiment [4] was 1000 nM each time. In the case of `O=C1CC(c2ccc(O)cc2)Oc2cc(O)c(CCC3CCCC3)c(O)c21` (configuration not stated), in experiment [1], the Activity came out at 5.42%. The IC50 in experiment [3] is 500 nM. As to `CCC1(C)CC(=O)NC1=O` (configuration not stated) [ETHOSUXIMIDE], the IC50 in experiment [5] stood at 600000 nM.

Turning to `C=CCc1c(O)cc2c(c1O)C(=O)CC(c1ccccc1)O2` (configuration not stated), in experiment [1], the Activity is 70.1%.

In the case of `CCC(CC)CCc1c(O)cc2c(c1O)C(=O)CC(c1ccc(O)cc1)O2` (configuration not stated), in experiment [1], the Activity worked out at 10.1%. Turning to `CCC(=CCc1c(O)cc2c(c1O)C(=O)CC(c1ccccc1O)O2)CC` (configuration not stated), the Activity in experiment [1] is 0.33%. Besides, in experiment [3], the IC50 came to 390 nM. In addition, the outcome in the experiment with Mus musculus [6] and in the experiment with Mus musculus [7] was Active. As to `C=CCc1c(O)cc2c(c1O)C(=O)CC(c1cccc(O)c1)O2` (configuration not stated), in experiment [1], the Activity amounted to 76.8%. As to `C=CCc1c(O)cc2c(c1O)C(=O)CC(c1ccccc1O)O2` (configuration not stated), the Activity in experiment [1] was 63%.

Regarding `C=CCc1ccc2c(c1O)C(=O)CC(c1ccc(Cl)cc1)O2` (configuration not stated), the Activity in experiment [1] stood at 35.9%. Same read-out and setting: the result for `COc1ccc(C2CC(=O)c3c(ccc(CC=C(C)C)c3O)O2)cc1` (configuration not stated) reads 81.9%; that for `CC(C)=CCc1c(O)cc2c(c1O)C(=O)CC(c1ccc(O)c(O)c1)O2` (configuration not stated), 14.7%.

On to `CC(C)=CCc1c(O)cc2c(c1O)C(=O)CC(c1cccc(O)c1)O2` (configuration not stated), for which the Activity in experiment [1] is 2.09%. The 50% inhibitory concentration (IC50) in experiment [3] stood at 1020 nM.

With `C=CCc1ccc2c(c1O)C(=O)CC(c1ccc(OCC)cc1)O2` (configuration not stated), the Activity in experiment [1] was 65.2%. As to `CC(C)=CCc1c(O)cc2c(c1O)C(=O)CC(c1ccc(O)cc1)O2` (racemic), the Activity in experiment [1] worked out at 12.8%. Besides, the concentration for half-maximal inhibition (IC50) in experiment [3] and in experiment [4] was 1000 nM each time. Moreover, in the experiment with Mus musculus [6], the result was inactive. For the compound `CC(C)=CCc1c(O)cc2c(c1O)C(=O)CC(c1cccc(O)c1O)O2` (configuration not stated), in experiment [1], the Activity turned out to be 67.1%.

For `CC(C)CCc1c(O)cc2c(c1O)C(=O)CC(c1ccc(O)cc1)O2` (configuration not stated), in experiment [1], the Activity stood at 1.69%. Besides, the IC50 in experiment [3] was found to be 480 nM. Consider `O=C1CC(c2ccc(O)cc2)Oc2cc(O)c(CC=C3CCCC3)c(O)c21` (configuration not stated), for which the Activity in experiment [1] amounted to 1.44%. The IC50 in experiment [3] was 460 nM. On the same counts, the results for `CC(C)=CCc1c(O)cc2c(c1O)C(=O)CC(c1ccccc1O)O2` (configuration not stated) are 2.04% and 640 nM. As to `CC(C)=CCc1ccc2c(c1O)C(=O)CC(c1ccc(C)cc1)O2` (configuration not stated), the Activity in experiment [1] stood at 103%. Same read-out and setting: the result for `C=CCc1ccc2c(c1O)C(=O)CC(c1ccccc1O)O2` (configuration not stated) reads 32%. Still for that read-out and setting: the result for `C=CCc1ccc2c(c1O)C(=O)CC(c1ccc(OC)cc1)O2` (configuration not stated) reads 59%; that for `C=CCc1ccc2c(c1O)C(=O)CC(c1ccccc1)O2` (configuration not stated), 90.1%; that for `CC(C)=CCc1ccc2c(c1O)C(=O)CC(c1ccc(Cl)cc1)O2` (configuration not stated), 78.5%.

Consider `CC(C)=CCc1c(O)cc2c(c1O)C(=O)CC(c1cc(O)cc(O)c1)O2` (configuration not stated), for which, in experiment [1], the Activity was 80.9%.

Regarding `CC(C)=CCc1c(O)cc2c(c1O)C(=O)CC(c1c(O)cccc1O)O2` (configuration not stated), in experiment [1], the Activity came out at 10.3%.

These data come from ChEMBL document CHEMBL4229462, “Design and synthesis of novel anti-hyperalgesic agents based on 6-prenylnaringenin as the T-type calcium channel blockers” (Bioorg Med Chem, 2018).
